# A selection: hits, their analogues and other compounds. The true share with any hit is near 2.2%.
# PolyA inhibitor – blocks polyadenylation in yeast reporter cells | S. cerevisiae SKY197-pL101 polyadenylation reporter, beta-gal luminescence; efflux-impaired pdr1/pdr3 knockout yeast; score 100 = 6 SD above DMSO | activity score, % at 12 µM | 300,000 compounds, 0.02% hits | AID 1875;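 active = lowest replicate activity score at least 50, where 100 means six control SD above control mean; inconclusive = lowest score under 50 but half or more replicates reach 50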;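 note: yeast exposed to compound for 9 h at 30 °C; higher score means more reporter readthrough which indicates perturbed polyadenylation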
# T cruzi repl – blocks replication of Trypanosoma cruzi; inhibition, % (test concentration not listed); T. cruzi beta-gal in NIH3T3, luminescence, 90 h; 300,000 compounds, 1.4% hits;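 active = mean inhibition across valid replicates above about 55%, limit read from the data; inconclusive = mean below that limit but half or more replicates reach it; inactive = mean below it, under half of replicates reach it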;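 note: signal also drops with host cell toxicity which is not excluded here; 0% = plate median of DMSO wells and 100% = zero luminescence signal; higher percent means less beta-gal luminescence so fewer parasites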
#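 Incubation – ≥90 h infection period, 3 h prior cell attachment · System – NIH/3T3 fibroblasts plus reporter T. cruzi · Doses – compound pinned at 50 nL/well, DMSO · Read-out basis – percent inhibition of parasite-derived β-gal signal · Signal – luminescent β-galactosidase signal after 60 min lysis · Also added – 5000 T. cruzi trypomastigotes/well · Medium – Low-serum DMEM with 2% FBS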
# AI-2 QS modul – modulates the Vibrio harveyi AI-2 quorum sensing system. activity change, % at 7.5 µM. 300,000 compounds, 0.4% hits. Vibrio harveyi JMH597 AI-2 luminescence/OD600 ratio, 9 h; stronger effect = lower value; strain lacks LuxN and CqsS sensors; 0 = neutral-control median; in the data active = activity change below about -75%, passing the limit was not always enough; inconclusive = no clear call, values can overlap the other calls;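 note: luminescence divided by OD600 gain over 9 h not by final OD600 alone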
# Efflux pump mplx – blocks antifungal efflux pumps in multiplex yeast assay; S. cerevisiae Candida pump triplex, Nile Red efflux; inhibition, % at 10 µM; AID 485275; 330,000 compounds, 0.44% hits;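 active = plate passing quality check with inhibition over a set limit, or well fluorescence over plate mean plus 4 SD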;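 note: Nile Red retained in pooled yeast measured as flow cytometry median fluorescence; 0% = buffer negative control and 100% = Enniatin B positive control; higher means more Nile Red kept so more efflux inhibition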
# HDAC3 inh – blocks human histone deacetylase 3. recombinant HDAC3, fluorogenic peptide/trypsin coupled, fluorescence. inhibition, % at 8.3 µM. 320,000 compounds, 0.15% hits. AID 2718; in the data active = inhibition above about 26%, passing the limit was not always enough; inconclusive = no clear call, values can overlap the other calls
# Target sequence (O15379 whole entry, looked up): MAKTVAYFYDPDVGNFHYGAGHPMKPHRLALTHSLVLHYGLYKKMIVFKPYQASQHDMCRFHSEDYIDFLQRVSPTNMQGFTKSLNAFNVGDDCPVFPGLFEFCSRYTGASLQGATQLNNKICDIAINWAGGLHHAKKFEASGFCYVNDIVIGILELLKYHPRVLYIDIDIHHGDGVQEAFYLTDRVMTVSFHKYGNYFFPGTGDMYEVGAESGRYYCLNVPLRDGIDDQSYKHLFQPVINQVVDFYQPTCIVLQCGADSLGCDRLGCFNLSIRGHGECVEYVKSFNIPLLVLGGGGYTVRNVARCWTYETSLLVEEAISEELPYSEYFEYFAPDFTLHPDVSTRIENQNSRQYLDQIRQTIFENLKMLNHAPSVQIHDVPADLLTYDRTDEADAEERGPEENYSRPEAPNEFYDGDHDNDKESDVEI
# Active calls of the source: *; ? = inconclusive; . = not tested or not shown.
SMILES,PolyA inhibitor,T cruzi repl,AI-2 QS modul,Efflux pump mplx,HDAC3 inh
COC(=O)c1ccc(OCCOc2ccccc2)cc1,-11.5,-16.3,-75.7*,0.0,4.2
O=c1[nH]c(-c2ccccc2Cl)nc2c1sc(=S)n2-c1ccccc1,13.0,-17.4,12.4,.,.
N/C(=N\OC(=O)Cc1ccc(-c2ccccc2)cc1)c1ccncc1,-6.0,3.9,15.8,0.0,11.9
C=CCn1c(O)c(N=NC(=O)OC(C)(C)C)c2ccccc21,-14.3,13.1,15.7,0.0,1.9
C#Cc1cccc(C(=O)NC2CCCN(C3Cc4ccccc4C3)C2)c1 (configuration not stated),3.4,41.5,-0.1,0.0,-0.7
COc1ccc(OC)c(C2CC(=O)N3CN(c4ccccc4)CSC3=C2C#N)c1 (configuration not stated),1.7,4.6,13.2,-0.1,53.7*
O=C(Nc1ccc([N+](=O)[O-])cc1)Nc1nc(-c2ccc(Cl)s2)cs1,-15.3,46.4,-85.5*,0.5,-9.1
Cc1cc(Nc2cccc(F)c2)nc(-c2ccccc2O)n1,-36.9,56.2*,1.8,0.1,.
CCCNS(=O)(=O)c1cc(CN2C(=O)c3cccnc3C2=O)ccc1OC,5.8,-6.6,8.2,0.1,-5.5
CCc1ccc2c(c1)C(c1ccc(N3CCOCC3)cc1)=NNC(c1ccncc1)=N2,-5.2,58.6*,16.5,0.0,4.9
COc1ccc(CCNC(=O)c2cc3c(=O)n(C)c4ccccc4c3n2C)c(OC)c1,-2.5,11.5,0.6,0.1,4.0
CCN(CCO)Cc1csc2ccc(C(C)(C)C)cc12,-20.2,11.5,16.3,0.1,1.0
Oc1c(CN2CCCCC2)cc(COCc2ccccc2)c2cccnc12,-22.1,71.8*,29.0,-0.1,1.9
Cc1cc(C)nc(-n2nc(C)c(Sc3ccc(F)cc3)c2N)n1,-16.8,58.1*,24.9,0.1,9.1
Cc1nn(C)cc1CN1CCCC(C(=O)c2ccc(-c3ccccc3)cc2)C1 (configuration not stated),-13.6,62.1*,-7.9,-0.1,8.2
COc1ccc(NC(=O)CSc2nc3ccccc3c(=O)n2CCNC(C)=O)c(OC)c1,4.2,-19.8,21.5,-0.1,1.9
O=C(Nc1cccc(-c2cccc(F)c2)c1)C1CCN(C2CCOCC2)CC1,-1.2,28.9,-9.4,0.0,-0.8
O=C(N/N=C/c1ccc[nH]1)c1sc2ccccc2c1Cl,-1.8,69.4*,33.3,0.1,1.5
Cc1ccc2nc(Cl)c3nnnn3c2c1,-5.1,44.0,-86.2*,-0.1,.
Cc1ccc(S(=O)(=O)NC(=O)Nc2ccc(N(C)C)cc2)cc1,-18.7,57.0*,75.2,0.1,4.8
O=C(c1cc(-c2ccc(Cl)c(Cl)c2)on1)N1CCOCC1,0.9,0.2,21.9,0.0,-1.0
CCN(CC)C(=O)CSc1nc2c(c(-c3cccnc3)c1C#N)CCCC2,-10.9,11.7,19.6,-0.1,5.1
COc1ccccc1NC(=O)c1cc(Cl)ccc1NC(=O)c1ccco1,-12.1,11.3,8.9,0.0,-18.3
O=C(c1ccc(Cl)cc1)C1CCCN(Cc2ccc(Oc3ncccn3)cc2)C1 (configuration not stated),13.4,47.6,15.2,0.0,.
Cc1cccc(OCC(=O)Nc2c3c(nn2C(C)(C)C)CS(=O)(=O)C3)c1,-4.8,-8.4,22.3,0.0,6.7
SMILES,PolyA inhibitor,T cruzi repl,AI-2 QS modul,Efflux pump mplx,HDAC3 inh
C/C(=N\NC(=O)Cc1ccccc1)c1ccc(Br)s1,2.8,-13.9,15.7,0.0,-1.8
Cc1cc(C)n(CC(=O)N/N=C/c2cc(Br)cc([N+](=O)[O-])c2O)n1,-47.4,64.8*,-11.1,0.1,2.3
COc1ccc2no[n+]([O-])c2c1,72.6*,-8.6,13.5,0.5,-0.2
CN(c1ccccc1)c1nc(N2CCCC2)nc(-n2ccnc2)n1,-51.5,12.5,25.8,0.1,10.1
CCCn1nnnc1SCC(=O)c1ccc2c(c1)OCCO2,1.5,-17.5,38.5,0.0,49.8*
O=C(Cn1cnc([N+](=O)[O-])n1)NCc1ccccc1,5.1,79.4*,25.0,0.1,0.4
CCOc1ccccc1N1CCN(Cc2cccc(OC)c2O)CC1,1.0,-18.8,8.3,-0.2,-5.4
O=C(CCc1ccccc1)c1c(O)cc(O)cc1O,1.6,9.6,-81.1*,-0.2,13.8
Fc1ccc(Nc2c3c(nc4ccccc24)CCC3)cc1,-7.5,57.8*,39.8,0.2,7.8
CC(NS(=O)(=O)c1ccc(CCC(=O)N2CCN(C)CC2)cc1)c1ccccc1 (configuration not stated),-0.4,72.0*,11.1,0.1,-3.9
CC(C)(C)OC(=O)NCCCCCc1nnc(SCC(N)=O)o1,3.7,-25.2,20.3,0.0,3.4
CCS(=O)(=O)N1CCC(C(=O)NCc2ccco2)CC1,-3.5,1.8,6.8,0.1,-0.8
CCc1ccc2[nH]c(=O)c(CN(Cc3ccccc3OC)C(=O)Nc3ccccc3OC)cc2c1,0.9,61.7*,24.7,0.1,1.1
NC(=S)N/N=C/c1ccc(-c2cc(Cl)ccc2Cl)o1,-50.2,67.3*,6.5,0.0,3.7
Cc1nc2ccccc2cc1OCc1ccc(Cl)cc1,-18.4,15.7,-54.9,0.0,1.2
Cc1cc(/C=C2/SC(=S)N(c3ccc([N+](=O)[O-])cc3)C2=O)c(C)n1-c1cccnc1,-8.8,59.1*,8.0,0.2,-0.9
CCOc1ccc(C2/C(=C(/O)c3ccc(S(=O)(=O)N4CCCCC4)cc3)C(=O)C(=O)N2CCCOC)cc1OC (configuration not stated),-17.6,?,3.2,-0.1,-3.3
CC1CC(C)(C)Nc2ccc(N=O)cc21 (configuration not stated),-44.3,97.8*,66.7,.,.
O=c1cc(CCl)nc2sc3ccccc3n12,-0.3,61.2*,19.3,0.0,.
c1ccc(CSc2ccc(-c3cccnc3)nn2)nc1,3.7,-6.7,25.2,-0.1,3.1
CN(Cc1nccn1C)C(=O)c1cc(COc2cccc(C(F)(F)F)c2)on1,6.8,-7.2,20.3,0.0,4.6
COc1cccc(/C=C/c2ccncc2)c1OC,-8.4,48.9,13.2,0.1,5.3
COc1ccccc1N(C)S(=O)(=O)c1ccc(C)c(C(=O)Nc2nccs2)c1,4.7,3.2,11.5,0.0,8.2
Cc1ccccc1Cn1nnc2c1C(=O)c1ccccc1C2=O,-15.3,52.9,11.7,0.0,-4.9
OCCC1CN(Cc2cc3c(cc2Cl)OCO3)CCN1Cc1ccccc1 (configuration not stated),-18.8,58.6*,14.5,-0.1,2.0
NC(=O)C12CCCC(Br)(CCC1)C2,-14.7,-3.5,5.7,-0.1,-0.7

# Assay outcomes (PubChem)
